Data reported in ChEMBL document CHEMBL1136122, “Are 5'-O-carbamate-2',3'-dideoxythiacytidine new anti-HIV and anti-HBV nucleoside drugs or prodrugs?” (Bioorg Med Chem Lett, 2003).

Columns and labels:
[1] = In vitro concentration required to inhibit the HIV-1 LA1 replication on PBMCs cell (peripheral blood mononuclear cells); type: functional, cell-based; conditions: Homo sapiens, PBMC
How it was run: (§1)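 EC50 is reported with standard deviation. In MT-4 cells it is 50% protection from HIV-1 cytopathicity. In PBMCs it is 50% inhibition of HIV-1 replication.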

[2] = Selectivity (CC50/EC50) for death of uninfected PBMCs to that of inhibition of […] of HIV-1 LA1 on PBMCs (peripheral blood mononuclear cells); type: functional
[3] = Selectivity (CC50/EC50) for death of uninfected MT4 cell to that of inhibition of cytopathicity of HIV-1 IIIB on MT-4 cell; type: functional
[4] = system: MT4; assay: In vitro concentration required to cause death of uninfected MT-4 cell; type: functional; conditions: Homo sapiens
[5] = system: HepG2; assay: In vitro concentration required to inhibit HBV DNA secretion by HepG2.2.15 transfected by HBV; type: functional, cell-based; conditions: Homo sapiens
How it was run: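 Used HepG2.2.15 cells stably transfected with HBV, following a standard procedure. EC50 is the concentration giving 50% inhibition of HBV DNA secretion, reported with standard deviation.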

[6] = In vitro concentration required to cause death of uninfected PBMCs cell (peripheral blood mononuclear cells); type: functional; conditions: Homo sapiens, PBMC
[7] = system: MT4; assay: In vitro concentration required to inhibit the cytopathicity of HIV-1 IIIB on MT-4 cell; type: functional, cell-based; conditions: Homo sapiens; how it was run: as §1
[8] = system: MT4; assay: In vitro concentration required to inhibit the cytopathicity of HIV-1 IIIB on MT-4 cell; NA=no activity; type: functional, cell-based, Homo sapiens; how it was run: as §1

| SMILES | EC50 [1] [µM] | SI [2] | SI [3] | CC50 [4] [µM] | EC50 [5] [µM] | CC50 [6] [µM] | EC50 [7] [µM] | EC50 [8] |
| --- | --- | --- | --- | --- | --- | --- | --- | --- |
| NCCCOC(=O)OCC1OC(n2ccc(N)nc2=O)CS1 (centres undefined) | 0.01 | >1000 | >57 | > 17 | 0.5 | > 10 | 0.3 | – |
| NCCCCOC(=O)OCC1OC(n2ccc(N)nc2=O)CS1 (centres undefined) | 0.1 | > 100 | >260 | > 218 | 1 | > 10 | 0.8 | – |
| Nc1ccn(C2CSC(COC(=O)NCCCCCCO)O2)c(=O)n1 (centres undefined) | 10 | >1 | >3 | > 208 | 5 | > 10 | 75 | – |
| Nc1ccn([C@@H]2CS[C@H](CO)O2)c(=O)n1 [LAMIVUDINE] | 0.01 | >1000 | >107 | > 44 | 0.4 | > 10 | 0.4 | – |
| NCCCCNC(=O)OCC1OC(n2ccc(N)nc2=O)CS1 (centres undefined) | 10 | >1 | >14 | > 218 | 1 | > 10 | 15 | – |
| Nc1ccn(C2CSC(COC(=O)NCP(=O)(O)O)O2)c(=O)n1 (centres undefined) | > 10 | – | – | > 322 | 5 | > 10 | – | Not Active |
| NCCCNC(=O)OCC1OC(n2ccc(N)nc2=O)CS1 (centres undefined) | 1 | >10 | >10 | > 282 | 1 | > 10 | 27 | – |
| CCCCNC(=O)OCC1OC(n2ccc(N)nc2=O)CS1 (centres undefined) | 5 | >2 | >11 | > 283 | 1 | > 10 | 26 | – |
| Nc1ccn(C2CSC(COC(=O)NCCCCO)O2)c(=O)n1 (centres undefined) | > 10 | – | – | > 217 | 5 | > 10 | > 200 | – |
| CCCNC(=O)OCC1OC(n2ccc(N)nc2=O)CS1 (centres undefined) | 10 | >1 | >9 | > 285 | 5 | > 10 | 32 | – |
| CCOP(=O)(CNC(=O)OCC1OC(n2ccc(N)nc2=O)CS1)OCC (centres undefined) | 10 | >1 | >2 | > 233 | > 5 | > 10 | 126 | – |
| Nc1ccn(C2CSC(COC(=O)NCCCO)O2)c(=O)n1 (centres undefined) | > 10 | >1 | – | > 281 | 1 | > 10 | > 254 | – |
